The target of data set [1] is CDK4/Cyclin D3 (Homo sapiens) (UniProt P11802+P30281). The experiment in a line: Inhibition of recombinant full-length human CDK4/cyclinD3 at 500 nM using Rb fragment as substrate measured after 40 mins in presence of [gamma33P]ATP by scintillation counting method relative to control. It is filed as protein-complex assay. A digest of the protocol: (§1)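 Percent inhibition of kinase activity at a single compound concentration, measured by the outsourced Eurofins KinaseProfiler panel. Values are the mean of two independent experiments.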

In data set [2] the test system is NCI-H1299. The experiment in a line: Antiproliferative activity against human H1299 cells assessed as inhibition of cell viability at 1 uM after 72 hrs by CCK-8 assay relative to control. It is filed as functional. As to conditions: NCI-H1299, 72 h. The method in brief:
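Single-concentration viability screen using CCK-8. Cells were seeded at 3000/well and treated for 72 h. A450 read after 1-4 h with reagent. Percent inhibition calculated against untreated control and blank wells as (Ac−As)/(Ac−Ab)×100%.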
Background: Formazan colour is commonly taken as a measure of viable cells.

The test system of data set [3] is NCI-H1299. The experiment in a line: Induction of cell cycle arrest in human H1299 cells assessed as accumulation at G2/M phase after 24 hrs by propidium iodide/RNase staining based flow cytometric analysis. It is filed as functional. A digest of the protocol: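 A549 and H1299 plated at 5×10^5 cells/mL in 6-well plates, treated after adherence for 24 h. Washed with PBS, fixed overnight in ice-cold 75% ethanol, stained with propidium iodide plus RNase A for 30 min at 37 °C, analysed by flow cytometry for phase distribution. Means ± SD, three independent experiments.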
For orientation: Flow cytometry measures light scatter and fluorescence of single cells or particles in a stream.

The subject of data set [4] is A549. Kind of data set: Induction of apoptosis in human A549 cells assessed as late apoptotic cells at 0.5 uM after 48 hrs by AnnexinV-FITC/PI staining-based flow cytometric analysis (reference value: 7.66%). It is filed as functional.
The subject of data set [5] is A549. The experiment in a line: Downregulation of NANOG in human A549 cells at 0.25 to 1 uM by Western blot analysis. It is filed as functional, cell-based. For orientation: A western blot detects proteins with antibodies after separation by electrophoresis.
Data set [6] can be described thus: Half life in CD-1 mouse liver microsomes at 2 uM in presence of NADPH measured up to 1 hr by HPLC analysis. It is filed as ADME, Microsome. The method in brief: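 Drug at 2 µM incubated at 37 °C with male liver microsomes at 1 mg/mL, in 0.1 M phosphate buffer pH 7.4 with MgCl2. After 5 min preincubation, reaction started with NADPH. Samples (n=3) taken at 0, 10, 20, 30, 45 and 60 min, quenched with ice-cold acetonitrile, spun, and analysed by HPLC. t1/2 derived from the fitted rate constant k.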

Data set [7] concerns the target Tyrosine-protein kinase ABL1 (Homo sapiens) (UniProt P00519). Kind of data set: Inhibition of human ABL1 at 1 uM using EAIYAAPFAKKK as substrate measured after 40 mins by [gamma33P]ATP by scintillation counting method relative to control. A digest of the protocol: as §1
The subject of data set [8] is Tyrosine-protein kinase ABL1 (Homo sapiens), P00519 [H396P]. Kind of data set: Inhibition of recombinant human ABL H396P mutant (27 to end residues) at 1 uM using EAIYAAPFAKKK as substrate measured after 40 mins in presence of [gamma33P]ATP by scintillation counting method relative to control.
The target of data set [9] is 5'-AMP-activated protein kinase catalytic subunit alpha-1 (Homo sapiens) (UniProt Q13131). The experiment in a line: Inhibition of full length recombinant human AMPK alpha1 at 1 uM using AMARAASAAALARRR as substrate measured after 40 mins in presence of [gamma33P]ATP by scintillation counting method relative to control. A digest of the protocol: (§2)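 Single-point inhibition at 1 µM was measured in the Eurofins KinaseProfiler panel. Values are the mean of two independent experiments.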
5'-AMP-activated protein kinase catalytic subunit alpha-1 (Homo sapiens), sequence (Q13131 whole entry, looked up): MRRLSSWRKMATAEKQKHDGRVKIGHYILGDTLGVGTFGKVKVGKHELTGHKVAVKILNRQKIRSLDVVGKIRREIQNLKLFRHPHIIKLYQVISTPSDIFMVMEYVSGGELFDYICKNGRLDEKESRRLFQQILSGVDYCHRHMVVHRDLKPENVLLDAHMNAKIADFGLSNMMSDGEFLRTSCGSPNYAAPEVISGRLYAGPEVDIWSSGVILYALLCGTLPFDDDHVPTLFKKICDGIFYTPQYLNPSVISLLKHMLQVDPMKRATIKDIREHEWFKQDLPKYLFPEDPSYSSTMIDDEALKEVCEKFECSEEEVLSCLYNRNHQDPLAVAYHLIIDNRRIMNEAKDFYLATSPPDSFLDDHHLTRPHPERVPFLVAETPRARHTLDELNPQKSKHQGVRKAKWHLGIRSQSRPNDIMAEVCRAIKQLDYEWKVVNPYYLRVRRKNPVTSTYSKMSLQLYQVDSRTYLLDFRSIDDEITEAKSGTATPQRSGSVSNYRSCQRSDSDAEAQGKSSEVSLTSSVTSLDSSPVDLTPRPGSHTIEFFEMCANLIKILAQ

For data set [10], the target named is Calcium/calmodulin-dependent protein kinase type II subunit delta (Homo sapiens) (UniProt Q13557). Kind of data set: Inhibition of recombinant full-length human CaMK2delta at 1 uM using calmodulin as substrate measured after 40 mins in presence of [gamma33P]ATP by scintillation counting method relative to control.
The target in data set [11] is Casein kinase 2 (Homo sapiens) (UniProt P67870+P68400+P19784+Q8NEV1). The experiment in a line: Inhibition of human CK2 at 1 uM relative to control. It is filed as protein assay. The method in brief:
as §1

Data set [12] deals with Platelet-derived growth factor receptor beta (Homo sapiens) (UniProt P09619). Kind of data set: Inhibition of recombinant human PDGFRbeta (557 to end residues) at 1 uM using poly[Glu:Tyr] (4:1) as substrate measured after 40 mins in presence of [gamma33P]ATP by scintillation counting method relative to control.
Platelet-derived growth factor receptor beta (Homo sapiens), sequence (P09619 whole entry): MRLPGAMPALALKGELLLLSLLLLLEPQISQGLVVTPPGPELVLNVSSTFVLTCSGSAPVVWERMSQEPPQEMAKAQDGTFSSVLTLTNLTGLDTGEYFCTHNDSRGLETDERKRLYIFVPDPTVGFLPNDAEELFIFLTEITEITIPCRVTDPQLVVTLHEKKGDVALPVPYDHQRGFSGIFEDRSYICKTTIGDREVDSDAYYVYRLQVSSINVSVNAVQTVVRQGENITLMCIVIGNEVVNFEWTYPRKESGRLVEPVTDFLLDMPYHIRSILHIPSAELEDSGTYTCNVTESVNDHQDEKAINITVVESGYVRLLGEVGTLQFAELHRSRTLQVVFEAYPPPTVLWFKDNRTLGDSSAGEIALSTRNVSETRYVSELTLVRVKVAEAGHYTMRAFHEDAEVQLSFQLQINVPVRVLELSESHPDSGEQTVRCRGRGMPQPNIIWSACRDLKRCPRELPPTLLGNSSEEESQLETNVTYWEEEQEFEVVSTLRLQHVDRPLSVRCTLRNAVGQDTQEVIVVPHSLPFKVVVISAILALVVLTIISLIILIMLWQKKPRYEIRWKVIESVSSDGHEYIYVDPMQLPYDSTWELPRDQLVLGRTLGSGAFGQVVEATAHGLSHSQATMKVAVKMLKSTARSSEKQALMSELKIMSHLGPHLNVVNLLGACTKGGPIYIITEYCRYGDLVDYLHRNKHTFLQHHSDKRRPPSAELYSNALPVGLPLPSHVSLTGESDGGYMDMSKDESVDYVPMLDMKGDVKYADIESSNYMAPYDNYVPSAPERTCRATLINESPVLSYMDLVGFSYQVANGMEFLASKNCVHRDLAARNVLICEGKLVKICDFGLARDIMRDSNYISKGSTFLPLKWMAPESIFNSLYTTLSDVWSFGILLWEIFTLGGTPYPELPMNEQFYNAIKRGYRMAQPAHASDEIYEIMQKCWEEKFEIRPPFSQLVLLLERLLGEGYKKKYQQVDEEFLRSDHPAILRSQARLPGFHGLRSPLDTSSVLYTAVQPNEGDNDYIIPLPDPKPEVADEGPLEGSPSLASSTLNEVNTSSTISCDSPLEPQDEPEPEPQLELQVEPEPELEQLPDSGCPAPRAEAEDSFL
Data set [13] deals with Protein kinase C beta type (Homo sapiens) (UniProt P05771). The experiment in a line: Inhibition of recombinant human PKCbeta1 (2 to end residues) at 1 uM using histone H1 as substrate measured after 40 mins in presence of [gamma33P]ATP by scintillation counting method relative to control.
Data set [14] addresses Serine/threonine-protein kinase DCLK2 (Homo sapiens) (UniProt Q8N568). Kind of data set: Inhibition of recombinant human DCAMKL2 (376 to end residues) at 1 uM using KKLNRTLSFAEPG as substrate measured after 40 mins in presence of [gamma33P]ATP by scintillation counting method relative to control. A digest of the protocol:
as §2

Data set [15] addresses Ephrin type-B receptor 3 (Homo sapiens) (UniProt P54753). Kind of data set: Inhibition of recombinant human EphB3 (599 to 920 residues) at 1 uM using poly(Glu, Tyr) 4:1 as substrate measured after 40 mins in presence of [gamma33P]ATP by scintillation counting method relative to control. A digest of the protocol: as §2
Data set [16] addresses Homeodomain-interacting protein kinase 3 (Homo sapiens) (UniProt Q9H422). Kind of data set: Inhibition of recombinant human HIPK3 (161 to 562 residues) at 1 uM using myelin basic protein as substrate measured after 40 mins in presence of [gamma33P]ATP by scintillation counting method relative to control.
Data set [17] concerns the target Proto-oncogene tyrosine-protein kinase Src (Homo sapiens) (UniProt P12931). The experiment in a line: Inhibition of human Src (1 to 530 residues) at 1 uM using GGEEEEYFELVKKKK as substrate measured after 40 mins in presence of [gamma33P]ATP by scintillation counting method relative to control. The method in brief:
as §1

Data set [18] deals with Serine/threonine-protein kinase 32A (Homo sapiens) (UniProt Q8WU08). The experiment in a line: Inhibition of recombinant full-length human STK32A at 1 uM using casein as substrate measured after 120 mins in presence of [gamma33P]ATP by scintillation counting method relative to control.
Data set [19] has as its target Serine/threonine-protein kinase 32C (Homo sapiens) (UniProt Q86UX6). The experiment in a line: Inhibition of recombinant full-length human STK32C at 1 uM using casein as substrate measured after 120 mins in presence of [gamma33P]ATP by scintillation counting method relative to control.
The target of data set [20] is Tribbles homolog 2 (Homo sapiens) (UniProt Q92519). The experiment in a line: Inhibition of recombinant full-length human TRB2 at 1 uM using RRRFRPASPLRGPPK as substrate measured after 120 mins in presence of [gamma33P]ATP by scintillation counting method relative to control.
Data set [21] concerns the target MAP kinase-activated protein kinase 3 (Homo sapiens) (UniProt Q16644). The experiment in a line: Inhibition of recombinant human MAPKAPK3 (2 to end residues) at 1 uM using KKLNRTLSVA as substrate measured after 40 mins in presence of [gamma33P]ATP by scintillation counting method relative to control.
In data set [22] the target is Wee1-like protein kinase 2 (Homo sapiens) (UniProt P0C1S8). Kind of data set: Inhibition of recombinant full-length human Wee1B at 1 uM using LSNLYHQGKFLQTFCGSPLYRRR as substrate measured after 120 mins in presence of [gamma33P]ATP by scintillation counting method relative to control.
Wee1-like protein kinase 2 (Homo sapiens), sequence (P0C1S8 whole entry, looked up): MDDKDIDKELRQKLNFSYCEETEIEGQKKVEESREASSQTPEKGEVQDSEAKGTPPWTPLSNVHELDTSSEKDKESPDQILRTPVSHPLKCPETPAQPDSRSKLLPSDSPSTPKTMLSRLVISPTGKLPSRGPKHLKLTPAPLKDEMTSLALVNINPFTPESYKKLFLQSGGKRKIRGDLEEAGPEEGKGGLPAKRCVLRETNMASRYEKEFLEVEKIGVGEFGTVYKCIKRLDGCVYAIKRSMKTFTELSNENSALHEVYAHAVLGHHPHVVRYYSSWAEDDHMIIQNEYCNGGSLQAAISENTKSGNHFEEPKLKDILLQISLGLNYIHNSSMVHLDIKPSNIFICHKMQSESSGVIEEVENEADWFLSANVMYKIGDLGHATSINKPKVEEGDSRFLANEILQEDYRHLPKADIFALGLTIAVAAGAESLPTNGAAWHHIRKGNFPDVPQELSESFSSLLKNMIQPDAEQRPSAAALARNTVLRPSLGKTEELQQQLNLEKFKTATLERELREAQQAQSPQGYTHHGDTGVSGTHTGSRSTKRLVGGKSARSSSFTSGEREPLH

Each structure is given as a SMILES string. Activity calls are given as the source filed them. The rule behind the calls is not given here.

Proto-oncogene tyrosine-protein kinase Src (Homo sapiens), sequence (P12931 2-536 limits assumed): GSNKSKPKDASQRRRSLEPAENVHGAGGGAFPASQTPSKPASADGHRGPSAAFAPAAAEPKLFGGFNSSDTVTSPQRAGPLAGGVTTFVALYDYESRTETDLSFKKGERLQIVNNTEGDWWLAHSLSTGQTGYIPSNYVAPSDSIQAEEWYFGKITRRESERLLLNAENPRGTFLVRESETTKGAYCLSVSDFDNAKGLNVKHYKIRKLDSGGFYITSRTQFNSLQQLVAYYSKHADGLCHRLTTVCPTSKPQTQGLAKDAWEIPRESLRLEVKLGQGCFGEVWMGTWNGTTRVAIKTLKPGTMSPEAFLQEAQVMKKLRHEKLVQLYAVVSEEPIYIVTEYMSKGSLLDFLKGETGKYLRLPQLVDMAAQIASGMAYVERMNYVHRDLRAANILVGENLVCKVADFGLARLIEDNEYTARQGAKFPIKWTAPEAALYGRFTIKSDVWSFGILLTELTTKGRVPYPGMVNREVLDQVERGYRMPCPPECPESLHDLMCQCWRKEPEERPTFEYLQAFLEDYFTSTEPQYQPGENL
Serine/threonine-protein kinase DCLK2 (Homo sapiens), sequence (Q8N568 whole entry): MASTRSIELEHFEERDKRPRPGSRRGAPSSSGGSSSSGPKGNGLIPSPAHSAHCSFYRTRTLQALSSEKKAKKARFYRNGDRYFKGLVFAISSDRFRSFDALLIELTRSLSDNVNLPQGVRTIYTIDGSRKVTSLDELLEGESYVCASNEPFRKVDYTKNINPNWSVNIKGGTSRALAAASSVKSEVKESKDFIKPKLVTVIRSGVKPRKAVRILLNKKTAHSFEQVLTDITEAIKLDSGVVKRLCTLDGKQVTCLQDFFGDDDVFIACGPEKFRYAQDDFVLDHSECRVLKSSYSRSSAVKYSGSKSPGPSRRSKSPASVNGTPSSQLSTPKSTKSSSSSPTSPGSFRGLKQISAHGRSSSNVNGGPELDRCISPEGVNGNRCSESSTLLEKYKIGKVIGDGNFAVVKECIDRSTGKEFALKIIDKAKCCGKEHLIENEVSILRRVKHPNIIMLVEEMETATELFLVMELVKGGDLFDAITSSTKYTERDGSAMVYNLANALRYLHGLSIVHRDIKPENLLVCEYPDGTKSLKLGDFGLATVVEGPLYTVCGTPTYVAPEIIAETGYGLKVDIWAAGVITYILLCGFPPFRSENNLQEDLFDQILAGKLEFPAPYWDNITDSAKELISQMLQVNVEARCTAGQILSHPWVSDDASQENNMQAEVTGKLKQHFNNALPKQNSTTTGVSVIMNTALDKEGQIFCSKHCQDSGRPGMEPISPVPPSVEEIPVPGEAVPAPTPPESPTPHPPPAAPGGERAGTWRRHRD
Ephrin type-B receptor 3 (Homo sapiens), sequence (P54753 whole entry, the tested form may be a part): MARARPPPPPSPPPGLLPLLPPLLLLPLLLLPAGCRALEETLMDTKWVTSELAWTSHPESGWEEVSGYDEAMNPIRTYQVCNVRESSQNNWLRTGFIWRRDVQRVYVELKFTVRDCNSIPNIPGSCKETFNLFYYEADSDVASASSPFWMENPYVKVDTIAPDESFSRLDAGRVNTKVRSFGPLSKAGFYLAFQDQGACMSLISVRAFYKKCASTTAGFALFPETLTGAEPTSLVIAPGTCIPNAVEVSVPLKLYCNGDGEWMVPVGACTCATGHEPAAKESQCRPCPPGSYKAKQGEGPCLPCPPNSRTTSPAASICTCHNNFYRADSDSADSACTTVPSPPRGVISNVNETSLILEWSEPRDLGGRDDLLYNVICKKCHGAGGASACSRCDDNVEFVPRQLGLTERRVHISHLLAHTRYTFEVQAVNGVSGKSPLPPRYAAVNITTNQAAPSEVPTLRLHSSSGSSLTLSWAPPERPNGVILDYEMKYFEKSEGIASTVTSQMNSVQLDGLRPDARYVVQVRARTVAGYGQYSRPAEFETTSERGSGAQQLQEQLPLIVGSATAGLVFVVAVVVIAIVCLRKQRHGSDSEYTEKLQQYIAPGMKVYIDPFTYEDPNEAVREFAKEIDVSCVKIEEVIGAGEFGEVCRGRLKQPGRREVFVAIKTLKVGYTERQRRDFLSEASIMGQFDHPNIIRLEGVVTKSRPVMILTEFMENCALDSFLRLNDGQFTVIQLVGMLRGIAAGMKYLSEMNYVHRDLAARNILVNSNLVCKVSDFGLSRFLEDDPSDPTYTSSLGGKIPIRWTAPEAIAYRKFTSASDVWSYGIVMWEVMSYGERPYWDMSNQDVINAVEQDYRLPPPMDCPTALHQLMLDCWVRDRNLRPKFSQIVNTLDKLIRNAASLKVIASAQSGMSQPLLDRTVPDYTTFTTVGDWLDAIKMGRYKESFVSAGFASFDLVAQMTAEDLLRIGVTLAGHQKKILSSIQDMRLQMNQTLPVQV
Serine/threonine-protein kinase 32C (Homo sapiens), sequence (Q86UX6 whole entry): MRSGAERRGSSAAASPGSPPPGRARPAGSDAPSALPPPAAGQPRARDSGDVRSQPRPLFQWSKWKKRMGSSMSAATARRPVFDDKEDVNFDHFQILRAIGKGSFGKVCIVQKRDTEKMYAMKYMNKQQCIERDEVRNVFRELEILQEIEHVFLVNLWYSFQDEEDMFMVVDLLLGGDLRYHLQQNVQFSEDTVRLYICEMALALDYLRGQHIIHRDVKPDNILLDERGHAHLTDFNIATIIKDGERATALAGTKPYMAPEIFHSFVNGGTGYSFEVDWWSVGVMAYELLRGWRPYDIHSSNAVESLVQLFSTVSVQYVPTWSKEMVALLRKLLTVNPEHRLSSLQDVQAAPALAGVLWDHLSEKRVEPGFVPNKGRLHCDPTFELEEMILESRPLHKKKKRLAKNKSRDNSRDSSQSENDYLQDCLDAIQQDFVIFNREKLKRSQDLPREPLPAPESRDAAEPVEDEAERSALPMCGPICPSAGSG

As usually defined, the inhibition is the drop in the measured response relative to a control, in per cent. What is called half-life is the time in which the quantity being followed falls by half. Regarding `CN(C)C(=O)c1cc2cnc(Nc3ccc(NC(=O)CCCCCCCN=C=S)cc3)nc2n1C1CCCC1`, the inhibition in data set [1] came out at 75%; in data set [7] it was 88%; in data set [8], 35%; in data set [9] it was 11%; in data set [10], 36%; in data set [11], 4%. The inhibition in data set [12] was 2%; in data set [13] it was 20%; in data set [14] it was 1%; in data set [15] it was 12%; in data set [16] it was 26%; in [17], 36%. Besides, the inhibition is 33% in [18]; 17% in [19]; 22% in data set [20]; 0% in [21]; -1% in data set [22]. For the same compound, the inhibition at 1 µM with NCI-H1299 [2] turned out to be 87.4%. Also, the results for the Activity result in the data set with NCI-H1299 [3] and in the data set with A549 [4] were “Dose-dependent effect” and 13.8%, respectively. Also, in the data set on A549 [5], the outcome was Active. The half-life at 2 µM in data set [6] was found to be 23.1 min.
